Reference: paper PMC10173409 (Science translational medicine, 2023)
Where two headings read alike, the source gives them in different places.

Columns and labels:
mouse corneal epithelium [1] = assay: Corneal epithelial barrier function, fluorescein staining in vivo
[2] = system: thioglycolate-elicited mouse peritoneal macrophages; assay: LPS/LTA-induced cytokine secretion from macrophages, ELISA; assay type: cell-based; details: for dose dependence of cytokine inhibition, macrophages: 50, 100 or 200 μg/ml, 8 h, Fig. S2; for cytokine suppression at 24 h, macrophages: 24 h post-ligand stimulation, Fig. S3
In short: (§1)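 C57BL/6J mice injected i.p. with 1 ml 3% thioglycolate. Peritoneal neutrophils collected day 1 (DMEM), macrophages day 3 (RPMI, 6 h adherence), both 2% FBS, 1x10⁵ cells/well after RBC lysis. Stimulated with P. aeruginosa LPS or S. aureus LTA (500 ng/ml); test peptide (50, 100 or 200 μg/ml) added 30 min before or after. Incubated 8 or 24 h, 37°C/5% CO₂. Supernatant IL-6, TNFα, G-CSF, CXCL1, CXCL2, CXCL10 measured by ELISA.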

S. aureus, mouse corneas [3] = assay: Prophylaxis of S. aureus keratitis; assay type: in vivo; details: 0.1% (5 μg) topical once 30 min before 10^6 CFU, 24 h; for bacterial burden, S. aureus prophylaxis: Fig. 5H; for immune cell infiltration, S. aureus prophylaxis: Fig. 5I, J
In short: (§2)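 C57BL/6J mice (both sexes, 10-12 wk), anesthetized with ketamine/dexmedetomidine i.p. One cornea per mouse, scarified with three 26g-needle abrasions. 5 μl test peptide (0.1% in saline, 5 μg) applied once, 30 min before amikacin-resistant P. aeruginosa 10⁵ CFU or S. aureus 10⁶ CFU. At 24 h: homogenate CFU on tryptic soy agar; collagenase-digested corneas analysed by flow cytometry for CD45⁺, Ly6B.2⁺F4/80⁻ and F4/80⁺ cells. n = 8-10, two experiments.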

[4] = system: thioglycolate-elicited mouse peritoneal neutrophils; assay: LPS/LTA-induced cytokine secretion from neutrophils, ELISA; assay type: cell-based; details: for dose dependence of cytokine inhibition, neutrophils: 50, 100 or 200 μg/ml, 8 h, Fig. S2; for cytokine suppression at 24 h, neutrophils: 24 h post-ligand stimulation, Fig. S3
In short: as §1

[5] = ref [20]; cited from earlier work
[6] = system: amikacin-resistant P. aeruginosa, mouse corneas; assay: Treatment of established P. aeruginosa keratitis; assay type: in vivo; details: for total leukocytes, neutrophils and macrophages, P. aeruginosa treatment: 3 times daily, as early as one day post-treatment, Fig. 6C-F; for disease severity over the 3-day treatment course, P. aeruginosa: 5 μg in liposomes topical 3 times daily
In short: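 Scarified C57BL/6J corneas (one per mouse) inoculated with amikacin-resistant P. aeruginosa (10⁵ CFU). From 24 h post-infection: test peptide in phosphatidylcholine/stearylamine/cholesterol liposomes (5 μg in 5 μl), or liposome vehicle, applied topically three times daily for 1 or 3 days. Blinded 0-16 clinical score from four opacity/epithelial features. Corneal CD45⁺ leukocytes, Ly6B.2⁺F4/80⁻ neutrophils and F4/80⁺ macrophages counted by flow cytometry.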

[7] = system: TLR2, mouse peritoneal macrophages; assay: TLR2 endocytosis in macrophages, flow cytometry; assay type: cell-based; details: peptide alone 200 μg/ml (LTA 500 ng/ml), 1 h; Fig. 4D
In short: (§3)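 Thioglycolate-elicited C57BL/6J peritoneal neutrophils (day 1) or adherent macrophages (day 3) incubated 1 h with test peptide alone. TLR2 localisation assessed by flow cytometry as cell-surface versus intracellular staining.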

red blood cells = assay: Hemolysis; assay type: cell-based; details: for toxic effect on blood cells: discussion summary; for hemolysis (amount of hemoglobin released): vs untreated samples, Fig. S1C
mouse corneal epithelium [8] = assay: Corneal wound healing; assay type: in vivo; details: 0.1% topical, 2.5 μg peptide three times within 24 h, 6 h and 24 h after wounding, vs saline and SC10, Fig. S1E
In short: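 C57BL/6J mice, both sexes, 10–12 wk, anesthetised i.p. with ketamine/dexmedetomidine, reversed with atipamezole. Central 2 mm corneal epithelium removed with blade. Wounds got topical saline or test peptide (2.5 μg) three times within 24 h. Defects stained with 0.38% fluorescein immediately, 6 h and 24 h post-injury; stained area measured. One cornea per mouse.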

[9] = system: TLR2, mouse peritoneal neutrophils; assay: TLR2 endocytosis in neutrophils, flow cytometry; assay type: cell-based; details: peptide alone 200 μg/ml (LTA 500 ng/ml), 1 h; Fig. 4C
In short: as §3

immune cells [10] = assay: Toxic effect on immune cells; details: discussion summary
[11] = system: human telomerase-immortalized corneal epithelial (hTCEpi) cells; assay: MTT cell viability; assay type: cell-based; details: discussion summary
In short: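 hTCEpi (telomerase-immortalized human corneal epithelial) cells incubated 24 h with test peptide at 200 μg/ml (0.02% w/v), with a scrambled peptide as control. Viability was read by MTT assay.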

[12] = system: amikacin-resistant P. aeruginosa keratitis isolate, mouse corneas; assay: Prophylaxis of P. aeruginosa keratitis; assay type: in vivo; details: 0.1% (5 μg) topical once 30 min before infection; 24 h; P < 0.01; Fig. 5D, E
In short: as §2

hTCEpi cells = assay: TUNEL assay of DNA fragmentation; assay type: cell-based, human; details: 24-h incubation, Fig. S1B
Pseudomonas aeruginosa = details: ref [20]; cited from earlier work
[13] = system: cell surface/endosomal TLR3; assay: media poly; assay type: cell-based, mouse; details: neutrophils, high-molecular-weight poly(I:C) 1 μg/ml added to media; Fig. 1D
In short: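 Thioglycolate-elicited mouse peritoneal neutrophils (collected day 1, DMEM/2% FBS) were stimulated with high-molecular-weight poly(I:C) (1 μg/ml) added to medium, alone or with test peptide, at 37°C/5% CO₂. Phospho-NFκB p65⁺ and phospho-IRF3⁺ cells were quantified by intracellular flow cytometry. Mean ± SD, N = 3 replicates.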

human MD2/TLR4 complex = assay: MD2 blocking assay; assay type: binding; details: for inhibition of LPS binding to MD2/TLR4 beads (in words): 30-min preincubation, peptide 60 μM, FITC-LPS 1 μg/ml, Fig. 3A; for inhibition of LPS binding to MD2/TLR4 beads with soluble MD2: soluble MD2 1 μg/ml present during preincubation with peptide 60 μM, Fig. 3B
In short: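 Human MD2/TLR4-conjugated latex beads incubated with test peptide (60 μM), without or with soluble MD2 (1 μg/ml). Beads washed, then incubated with FITC-LPS (1 μg/ml). Percentage of LPS⁺ beads quantified by flow cytometry. Mean ± SEM, n = 3-5 independent experiments.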

S. aureus, mouse corneas [14] = assay: Treatment of established S. aureus keratitis; assay type: in vivo; details: for infectious load, S. aureus treatment: 5 μg in liposomes, 3 times daily, Fig. 7G
In short: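 C57BL/6J mice, both sexes, 10–12 wk. Corneas scarified with three 26g needle abrasions, inoculated with S. aureus 10⁶ CFU. From 24 h post-infection, 5 μg test peptide in 5 μl liposome mix (phosphatidylcholine/stearylamine/cholesterol) or liposome vehicle given topically three times daily for 1 or 3 days. Blinded daily scoring of four features (0–4 each, total 0–16). Endpoint CFU from corneal homogenates plated on tryptic soy agar.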

MD2/TLR4 complex = assay: LPS displacement assay; assay type: binding, human; details: 60 μM, 30 min; Fig. 3E
In short: (§4)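 Beads conjugated with human MD2/TLR4 complex or TLR2 were preincubated with FITC-LPS or FITC-LTA (1 μg/ml) respectively, PBS-washed, then mixed with test peptide (60 μM). Percentage of ligand-positive beads was measured by flow cytometry. Mean ± SEM, n = 3-5 independent experiments.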

TLR2 = assay: LTA displacement assay; assay type: binding, human; details: 60 μM, 30 min; Fig. 3F
In short: as §4

[15] = ref [49], [50]; cited from earlier work
bacteria = details: high-salt media; ref [49], [50]; cited from earlier work
Staphylococcus aureus = details: ref [20]; cited from earlier work
immune cells [16] = system: immune cells
[17] = ref [20]; cited from earlier work; remark: listed apart in the source

Substance	corneal barrier function, fluorescein staining (mouse corneal epithelium [1]; mouse, in vivo)	dose dependence of cytokine inhibition, macrophages [2]	cytokine suppression at 24 h, macrophages [2]	bacterial burden, S. aureus prophylaxis (S. aureus, mouse corneas [3])	immune cell infiltration, S. aureus prophylaxis (S. aureus, mouse corneas [3])	dose dependence of cytokine inhibition, neutrophils [4]	cytokine suppression at 24 h, neutrophils [4]	total leukocytes, neutrophils and macrophages, P. aeruginosa treatment ([6]; 5 μg in liposomes)	TLR2 internalization, macrophages [7]	toxic effect on blood cells (red blood cells)	hemolysis (amount of hemoglobin released) (red blood cells)	barrier restoration after wounding (re-epithelialization) (mouse corneal epithelium [8])	TLR2 internalization, neutrophils [9]	toxic effect on corneal epithelial cells [11]	infiltrated leukocytes, neutrophils and macrophages, P. aeruginosa prophylaxis [12]	apoptosis (hTCEpi cells)	inhibition of LPS binding to MD2/TLR4 beads (in words) (human MD2/TLR4 complex)	inhibition of LPS binding to MD2/TLR4 beads with soluble MD2 (human MD2/TLR4 complex)	infectious load, S. aureus treatment (S. aureus, mouse corneas [14])	disease severity over the 3-day treatment course, P. aeruginosa ([6]; Fig. 6A, B)	also measured
Benzalkonium chloride [BAK, reference compound]																					corneal barrier function, fluorescein staining (mouse corneal epithelium [1]; mice, one topical application at 0.1% in saline, Fig. S1D): high degree of fluorescein penetration
GGLSSVGGGS [KAMP10]	remained stain-free	dose-dependent	effective suppression	alleviated	alleviated	dose-dependent	effective suppression	substantially reduced	triggered internalization of TLR2	no detectable toxic effect	no difference from the baseline of untreated samples	substantially accelerated	triggered internalization of TLR2	no detectable toxic effect	significantly reduced	did not induce apoptosis	effectively inhibited subsequent LPS binding	inhibitory effect was abolished	substantially reducing the infectious load		binding affinity for LPS [5]: modest binding affinity; relative effect on disease severity, P. aeruginosa treatment ([6]; KAMP10 vs KAMP18C, 5 μg in liposomes, 1 DAT, Fig. 6A, B): effect more prominent; toxic effect on immune cells (immune cells [10]): no detectable toxic effect; bactericidal mechanism, P. aeruginosa (Pseudomonas aeruginosa): perforated Pseudomonas aeruginosa membrane; p65 and IRF3 phosphorylation, media poly(I:C) [13]: inhibited p65 and IRF3 phosphorylation
GLSGVGSGSG [SC10, reference compound]	stain-free similarly to the SC10- or saline-treated controls											in contrast to saline and SC10					but not SC10, effectively inhibited			severity progression or lack of improvement	displacement of LPS from MD2/TLR4 beads (in words) (MD2/TLR4 complex): as opposed to SC10; displacement of LTA from TLR2 beads (in words) (TLR2): as opposed to SC10
LL-37																				severity progression or lack of improvement	LPS- and LTA-neutralizing activity [15]: known LPS- and LTA-neutralizing activities; bactericidal activity of LL-37 (bacteria): characterized bactericidal activities in high-salt media
RAIGGGLSSVGGGSSTIK [KAMP18C]	remained stain-free	dose-dependent	effective suppression	alleviated	alleviated	dose-dependent	effective suppression	substantially reduced	triggered internalization of TLR2	no detectable toxic effect	no difference from the baseline of untreated samples	substantially accelerated	triggered internalization of TLR2	no detectable toxic effect	significantly reduced	did not induce apoptosis	effectively inhibited subsequent LPS binding	inhibitory effect was abolished	substantially reducing the infectious load		bactericidal mechanism, S. aureus (Staphylococcus aureus): caused major damage to the cell envelope of Staphylococcus aureus; toxic effect on immune cells (immune cells [16]): no detectable toxic effect; binding affinity for LTA [17]: modest binding affinity; relative effect on disease severity, S. aureus treatment (S. aureus, mouse corneas [14]; KAMP18C vs KAMP10, 5 μg in liposomes, Fig. 7A, B): more effective against S. aureus infection
